Rows were chosen to be rich in hits. Some 2.1% of all compounds tested hit in one or more screens of this group.
FN deposit inh = inhibitors of fibronectin matrix deposition, primary screen, AH1F cells, Alexa488-fibronectin fluorescence, plate reader | 350,000 compounds, 0.086% hits | inhibition, % at 12.6 µM | AH1F fibroblasts, overnight;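 active = mean inhibition across replicates of 30% or more, regardless of how many single replicates reach that level; inconclusive = mean under 30% yet at least half of replicates reach 30%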;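 note: positive control wells lacked labelled fibronectin entirely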
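Assay system: AH1F fibroblasts assembling fluorescent fibronectin matrix; Amount: 10000 AH1F cells per well; Buffer or medium: DMEM, 2% serum; Probe or stimulus: Alexa488-fibronectin, 24 nM final in well; Doses: single compound dose, delivered by pin transfer; Incubation: 1 h adhesion, overnight exposure; Measured by: fluorescence 485/525 nm; Read-out: fibronectin deposition inhibition.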
EWS-Fli block = EWS/Fli-driven NR0B1 reporter inhibitors, primary screen, A673 cells, NR0B1 luciferase, luminescence, MLPCN library; viability-normalised; inhibition, % at 12.6 µM; 350,000 compounds, 0.67% hits;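 active = mean inhibition of at least 50% after viability correction, with every replicate also passing that limit; inconclusive = mean reaches 50% but only one of two replicates passes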;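 note: firefly luciferase signal divided by Alamar Blue viability fluorescence both relative to DMSO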
aSyn UTR inh = MLPCN primary screen, SNCA 5' untranslated region; alpha-synuclein 5'UTR reporter, inhibitor activity; AID 1813, 2009; inhibition, % (tested at 7.5 µM); 300,000 compounds, 0.82% hits; in the data active = inhibition above about 60%; inconclusive = no clear call, values can overlap the other calls;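 note: H4 neuroglioblastoma cells stably carrying SNCA 5'UTR luciferase fusion; 0% = DMSO wells and 100% = positive control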
Shn3 3UTR inh = reduction of Shn3 3'UTR firefly luciferase signal, primary screen, Schnurri-3 inhibitor project, cell-based, Clone20 osteoblasts, set 2. 360,000 compounds, 0.52% hits. AID 588674, 2011. inhibition, % at 12.5 µM. Clone20 osteoblast Shn3 3'UTR firefly luciferase, 24 h;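 active = mean inhibition of at least 75% with every replicate also reaching 75%; inconclusive = mean inhibition at least 75% but some replicate below; inactive = mean inhibition below 75%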;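 note: 0% = median of neutral control wells and 100% = pilot-screen positive control compound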
EBV LMP1 NFkB = EBV LMP1-driven NF-kappaB luciferase reporter inhibitors, primary screen, cell-based, luminescence, single point | LMP1-induced NF-kappaB luciferase reporter cells | inhibition, % at 12.5 µM | 350,000 compounds, 0.69% hits; in the data active = inhibition above about 41%; inconclusive = no clear call, values can overlap the other calls;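 note: 0% = neutral control wells and 100% = reference inhibitor control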
PAX8 reporter = inhibitors of PAX8-driven TPO luciferase reporter, primary screen, RMG-I cells, single concentration. inhibition, % at 12.6 µM. SteadyGlo, 24 h. 360,000 compounds, 1.2% hits;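 active = mean replicate inhibition at least 60% with every replicate also reaching 60%; inconclusive = only one of the two criteria is met; inactive = mean below 60% and not all replicates reaching 60%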;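 note: luciferase light reporting Pax8 driven TPO promoter activity; plate controls were median of neutral control wells for no effect and mitoxantrone controls for full effect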
An asterisk follows results filed as active; u = inconclusive; x = no result given.

SMILES	FN deposit inh	EWS-Fli block	aSyn UTR inh	Shn3 3UTR inh	EBV LMP1 NFkB	PAX8 reporter
C(=C\c1ccc(C2[C@H]3CNC[C@@H]2N3Cc2cncnc2)cc1)/c1ccccc1 (stereo partly specified)	-10.2	1.0	x	x	x	4.6
C[C@@H]1CN([C@@H](C)CO)C(=O)Cc2cc(NC(=O)NC3CCCCC3)ccc2O[C@H]1CN(C)CC1CCCCC1	x	-2.0	x	x	x	67.2*
C/C(=N\NC(=O)c1ccc(O)cc1)c1ccc2c(c1)OCCO2	-0.6	-87.3	x	-66.8	-4.0	-25.4
Cc1c(C=O)c2ccccn2c1C(=O)c1ccccc1Cl	6.0	-17.3	12.4	5.2	53.0*	-0.1
CCc1nnc(NC(=O)c2cccc(C(=O)Nc3nnc(CC)s3)n2)s1	10.2	10.7	66.0*	88.1*	33.3	25.5
Cc1cc(N/N=C/c2ccc(O)cc2O)nc(-n2nc(C)cc2C)n1	17.2	x	71.8*	83.8	9.6	25.0
COc1ccc(C(CNC(=O)Nc2ccccc2)N2CCN(C)CC2)cc1 (stereo unspecified)	-9.0	-16.0	5.8	3.3	51.5*	-29.8
O=C(O)CCCCCCCCc1cn(Cc2ccc(C(=O)c3ccccc3)cc2)nn1	-6.6	54.4*	-35.0	9.1	17.9	23.8
CC(C)CNC(=O)COC(=O)C1c2ccccc2Oc2ccccc21	-2.1	-8.7	-14.4	4.4	65.8*	24.3
C[C@@H]1CN([C@@H](C)CO)C(=O)Cc2cc(NC(=O)Cc3cn(C)c4ccccc34)ccc2O[C@@H]1CN(C)S(=O)(=O)c1ccccc1	x	8.7	x	x	x	12.8
O=C(N[C@@H]1CC[C@H](CCNS(=O)(=O)c2ccc(F)cc2)O[C@H]1CO)C1CCCC1	x	2.3	x	x	x	6.2
COC(=O)c1cnc(Oc2ccc(NC(=O)NC(=O)c3c(OC)cccc3OC)cc2)cc1C(F)(F)F	-8.2	52.0*	74.5*	37.3	8.3	72.8*
CC(=O)O/N=C/c1c(N2CCOCC2)n(C)c2ccccc12	6.8	x	53.0	26.5	14.5	8.1
O=S(=O)(c1cccc(F)c1)N1CC[C@H]2[C@H](CO)Nc3ccc(-c4cccc(F)c4)cc3[C@H]21	35.5*	-1.0	x	x	x	15.8
CO[C@H]1CN(C)C(=O)c2ccc(NC(=O)C3CC3)cc2OC[C@@H](C)N(Cc2cccnc2)C[C@H]1C	-9.1	-2.1	x	x	x	25.0
Cc1ccccc1-c1ccc([C@H]2[C@@H](CO)N3CCCCN(C(=O)Nc4cccc(F)c4)C[C@@H]23)cc1	x	11.0	x	x	x	23.4
CCN(c1cccc(C)c1)S(=O)(=O)c1ccc(-c2cc(C)no2)s1	0.7	55.3*	26.3	18.1	9.4	27.7
COc1ccc(S(=O)(=O)Nc2ccc3c(c2)C(=O)N([C@H](C)CO)C[C@H](C)[C@@H](CN(C)C(=O)CCCN(C)C)OCCCC[C@H](C)O3)cc1	x	-11.4	x	x	x	2.8
C[C@H](CO)N1C[C@H](C)[C@@H](CN(C)Cc2ccncc2)Oc2ccc(NC(=O)Nc3cccc4ccccc34)cc2CC1=O	x	x	x	x	x	66.9*
CC(C)NC(=O)Nc1cccc2c1O[C@@H](CN(C)S(C)(=O)=O)[C@H](C)CN(C)C2=O	5.7	x	x	x	x	x
O=C(C[C@H]1CC[C@H](NC(=O)Nc2cccc(F)c2)[C@@H](CO)O1)NCC1CCCCC1	3.2	1.2	x	x	x	4.6
CC(C)[C@H](NC(=O)c1ccccc1Cl)C(=O)Nc1nc(-c2ccccn2)cs1	17.4	29.9	63.6*	51.1	1.3	57.7
Cc1ccc(Cn2ccsc2=NC(=O)CCl)cc1	-4.3	14.4	x	5.0	6.8	114.1*
COc1cc(NC2c3ccccc3C(=O)N2c2ccc(C)cn2)cc(OC)c1OC (stereo unspecified)	-0.4	-51.1	-76.9	-52.7	-11.3	-69.1
C[C@H](CO)N1C[C@H](C)[C@@H](CN(C)C(=O)C2CC2)OCc2ccccc2-c2ccccc2C1=O	-2.5	-5.9	x	x	x	1.3
SMILES	FN deposit inh	EWS-Fli block	aSyn UTR inh	Shn3 3UTR inh	EBV LMP1 NFkB	PAX8 reporter
O=C([C@@H]1[C@@H](CO)[C@@H]2Cn3c(cccc3=O)[C@H]1N2C(=O)c1ccc(F)cc1)N1CCCCC1	x	1.7	x	x	x	-4.9
CC(C)NC(=O)Nc1ccc2c(c1)CC(=O)N(C)C[C@H](C)[C@H](CN(C)S(C)(=O)=O)O2	0.2	x	x	x	x	x
CN1CCN(C(=O)C[C@H]2CC[C@@H](NC(=O)Cc3ccccn3)[C@H](CO)O2)CC1	-2.1	-2.6	x	x	x	-3.3
COC(=O)c1ccccc1NC(=S)N(Cc1ccc2c(c1)OCO2)Cc1cc2cc(OC)ccc2[nH]c1=O	13.6	x	0.4	88.7*	7.1	31.0
C[C@@H]1CCCCO[C@H](CN(C)Cc2ccc(C(F)(F)F)cc2)[C@H](C)CN([C@@H](C)CO)C(=O)c2cc(NS(=O)(=O)c3cn(C)cn3)ccc2O1	x	-4.3	x	x	x	x
COc1ccc(-c2csc3ncnc(NCCO)c23)cc1	-10.0	-1.6	2.0	18.1	41.8*	-8.7
C[C@@H]1CCCCO[C@@H](CN(C)Cc2ccc(C(F)(F)F)cc2)[C@@H](C)CN([C@@H](C)CO)C(=O)c2cc(NC(=O)Nc3ccc(C(F)(F)F)cc3)ccc2O1	6.9	-11.0	x	x	x	7.9
C/C(=N\Nc1ccc2nncn2n1)c1ccccn1	-10.8	34.9	93.9*	90.0*	x	63.4*
O=C1c2ccc3c4c(ccc(c24)C(=O)N1c1cccc(O)c1)CC3	-6.7	-2.5	11.1	-17.5	-0.7	-1.4
CC(C)(C)c1ccc(C(=O)Nc2ccc(CC(=O)O)cc2)o1	-2.2	x	110.7*	68.6	72.4*	x
O=C(c1ccccc1)C(CN1CCCCC1)c1ccccc1 (stereo unspecified)	-4.0	69.2*	x	u	54.8*	68.7*
O=C(CNC(=O)c1ccccc1O)N/N=C/c1cc(Br)ccc1OC(=O)/C=C/c1ccco1	x	21.2	68.1*	x	x	41.8
C[C@@H]1CN([C@@H](C)CO)S(=O)(=O)c2ccc(/C=C/c3ccccc3)cc2O[C@H]1CN(C)C(=O)NC1CCCCC1	x	6.6	x	x	x	-4.0
CCS(=O)(=O)N1CC2(C1)[C@@H](c1ccccc1)[C@@H](CO)N2C(=O)C1CCCC1	0.8	-2.2	x	x	x	x
C[C@@H]1CCCCO[C@H](CN(C)Cc2ccc(C(=O)O)cc2)[C@H](C)CN([C@@H](C)CO)C(=O)c2cc(NC(=O)c3ccccc3)ccc2O1	-4.2	-7.2	x	x	x	4.3
CCOC(=O)N1CCN(c2ncnc3c2[nH]c2ccc(F)cc23)CC1	-1.9	x	-6.7	x	38.3	33.5
CC(C)NC(=O)Nc1ccc2c(c1)CC(=O)N([C@@H](C)CO)C[C@@H](C)[C@H](CN(C)S(C)(=O)=O)O2	x	-3.9	x	x	x	5.6
O=C(C[C@H]1CC[C@@H]2[C@H](COC[C@H](O)CN2C(=O)c2ccccc2)O1)NCCCN1CCOCC1	-7.4	-12.2	x	x	x	-12.0

Assay outcomes: PubChem, Broad Institute
